An excerpt weighted towards active compounds, which were near 1.5% of everything screened.
MLL AF4-AF9 inh: MLL-AF4/AF9 protein interaction inhibition. AlphaScreen, biotin-AF4 peptide binding to FLAG-AF9. AID 651704. inhibition, % at 10 µM. 350,000 tested, 0.47% active;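 active = every replicate reaching a set inhibition limit, whatever the replicate mean, cut at about 25% in these data; inconclusive = mean inhibition reaches that limit but some replicates miss it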;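 also: 0% = plate neutral control median and 100% = total signal loss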
Target sequence (P42568 whole entry, looked up): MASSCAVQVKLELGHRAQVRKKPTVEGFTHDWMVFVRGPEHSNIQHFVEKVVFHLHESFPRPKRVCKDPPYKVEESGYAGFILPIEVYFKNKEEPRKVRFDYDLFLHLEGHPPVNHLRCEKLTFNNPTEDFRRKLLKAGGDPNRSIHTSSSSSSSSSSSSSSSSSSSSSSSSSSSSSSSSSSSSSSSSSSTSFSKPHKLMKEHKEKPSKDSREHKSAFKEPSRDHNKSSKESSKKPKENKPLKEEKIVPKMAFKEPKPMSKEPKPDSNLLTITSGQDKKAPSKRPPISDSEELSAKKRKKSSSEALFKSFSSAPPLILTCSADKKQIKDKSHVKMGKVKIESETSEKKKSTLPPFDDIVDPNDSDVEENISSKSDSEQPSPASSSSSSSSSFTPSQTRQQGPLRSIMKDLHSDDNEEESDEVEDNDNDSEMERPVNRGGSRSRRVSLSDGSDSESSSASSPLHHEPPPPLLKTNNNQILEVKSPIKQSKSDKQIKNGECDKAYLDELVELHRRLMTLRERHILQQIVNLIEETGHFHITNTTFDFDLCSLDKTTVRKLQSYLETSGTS
S100A4 MyoIIA: inhibitors of human S100A4 binding to myosin IIA peptide; P26447; S100A4/TAMRA-MyoIIA peptide fluorescence polarization; inhibition, % at 10.7 µM; 360,000 tested, 0.14% active; AID 652163;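 active = mean inhibition of at least 70% across replicates, with every replicate also reaching that level; inconclusive = mean inhibition reaches 70% but some replicates fall short; inactive = mean inhibition below 70%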
Target sequence (P26447 whole entry, looked up): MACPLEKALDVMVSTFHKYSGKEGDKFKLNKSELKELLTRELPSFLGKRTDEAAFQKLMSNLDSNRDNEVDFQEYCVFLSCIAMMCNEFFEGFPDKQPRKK
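Material: human S100A4 monomer with TAMRA-labelled myosin IIA peptide; buffer or medium: HEPES pH 7.2 with CaCl2, KCl, NaCl, DTT, Triton; compound dosing: one concentration per compound; schedule: 5 min incubation before reading; benchmarks: neutral control DMSO, positive control TFP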
RAD52 anneal inh: inhibitors of human RAD52 DNA annealing; AID 651710; recombinant RAD52 DNA annealing, FRET fluorescence; 360,000 tested, 0.46% active; P43351; inhibition, % at 18.7 µM;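 active = every replicate showing at least 50% inhibition; inconclusive = mean inhibition at least 50% but not in every replicate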
dFosB act-1: activators of mouse delta FosB homodimer. purified delta FosB, TAMRA-CDK5 oligo fluorescence polarization; percent of positive-control signal above neutral wells. activation, % at 25 µM. AID 493131. 340,000 tested, 0.99% active;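 active = mean activation above about 17%, with every replicate also reaching it, limit read from the data, passing the limit was not always enough; inconclusive = only one of the two conditions met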
RAD54 branch: blocks human RAD54 Holliday junction branch migration; Q92698; FAM/BHQ fluorescence; inhibition, % at 10.4 µM; 360,000 tested, 0.14% active; AID 602329;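 active = mean normalized replicate activity at least 40 and at least half of replicates scoring 40 or more; inconclusive = only one of the two criteria met; inactive = mean below 40 and under half of replicates reaching 40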;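 also: 0% = median of neutral control wells and 100% = median of positive control wells; inhibitors cause a drop in the FAM fluorescence signal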
dFosB act-2: activators of mouse delta FosB homodimer DNA binding. shares compounds with dFosB act-1. purified delta FosB, TAMRA-CDK5 oligo fluorescence polarization; normalised: neutral wells 0, positive control 100. activation, % at 24.9 µM. 2,400 tested, under 10 active. AID 588690;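 active = highest replicate activation at or above 34% and every replicate reaching that threshold; inconclusive = meets only one of the two criteria; inactive = meets neither criterion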;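 also: higher polarization means more probe DNA bound by delta FosB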
Active calls of the source: *; ? = inconclusive; . = no result given.

SMILES	MLL AF4-AF9 inh	S100A4 MyoIIA	RAD52 anneal inh	dFosB act-1	RAD54 branch	dFosB act-2
O=C(Nc1ccc(Cl)cc1)Nc1nnc(CSCc2ccc(Cl)cc2)s1	-2.4	-7.7	3.3	18.6*	.	0.2
Nn1c(SCC(=O)Nc2ccc3c(c2)OCO3)nnc1-c1ccc(Cl)cc1	.	.	.	64.2*	-4.0	2.5
COc1cc(OC)c(NC(=O)c2sc3ncn(CC(=O)N4CCN(c5ccccn5)CC4)c(=O)c3c2C)cc1Cl	-3.4	2.6	-13.7	23.6*	-6.2	0.4
COc1ccc2cc(OCC(=O)NNC(=O)Nc3ccc(F)cc3)ccc2c1	-5.9	-5.2	-6.0	21.2*	-4.7	0.4
CCN1[C@@H]2c3ccc(-c4ccccc4F)c(=O)n3C[C@H]1[C@H](CO)[C@H]2C(=O)N1CCOCC1	0.7	-3.7	-10.7	.	1.1	.
CCCN1C(=O)/C(=C/c2nc3ccccc3c(=O)[nH]2)c2ccccc21	1.0	0.4	7.4	-5.5	.	.
CC(=O)Nc1ccc(NC(=O)C2CCCN(S(=O)(=O)c3ccc(-n4cnnn4)cc3)C2)cc1 (stereo unspecified)	0.4	-3.0	1.8	23.0*	-10.6	0.0
COc1ccc(NS(=O)(=O)c2cccc(C(=O)OCC(=O)Nc3cc(C)on3)c2)cc1	.	.	.	19.9*	-3.4	-1.3
COc1ccccc1/C=C(\NC(=O)c1ccc(OC)c(OC)c1)C(=O)Nc1cc([N+](=O)[O-])ccc1C	0.0	-3.7	-14.4	28.1*	.	-1.6
O=C(Nc1ccc(F)cc1)Nc1nnc(Cc2ccccc2F)s1	-0.2	-2.6	-11.3	20.9*	-6.4	-0.7
Cc1c(C(=O)NNC(=O)c2ccccc2O)oc2ccc(Br)cc12	0.1	-5.4	-8.6	36.8*	-3.9	0.2
Cc1csc(NC(=O)COc2ccc3c(C)cc(=O)oc3c2)n1	0.4	-2.1	-11.0	54.0*	-1.8	3.6
CC(OC(=O)c1cccc(-n2cnnn2)c1)C(=O)Nc1ccc(F)c(F)c1F (stereo unspecified)	3.7	-1.1	0.8	29.6*	-12.2	-0.7
COc1ccc(S(=O)(=O)N(C)C[C@H]2Oc3ccc(NC(=O)C4CC4)cc3CC(=O)N([C@H](C)CO)C[C@H]2C)cc1	-7.7	-1.3	-11.4	.	-10.1	.
O=C(COc1ccccc1[N+](=O)[O-])Nc1ccc(NC(=O)c2cc3ccccc3o2)cc1	-6.9	-64.6	-21.3	54.1*	2.8	2.9
COc1cc(/C=N/Nc2nnc3c(n2)[nH]c2ccccc23)ccc1O	-2.2	-0.6	-3.9	-9.7	3.9	.
Cc1ccc(S(=O)(=O)N(C)c2ccc(OC(=O)CN3C(=O)NC4(CCCC4)C3=O)cc2)cc1	2.0	4.7	-4.0	-10.0	6.2	.
Cc1nn(C)cc1NC(=O)C[C@H]1CC[C@H]2[C@@H](COc3ccc(NC(=O)C(C)C)cc3C(=O)N2C)O1	.	.	.	.	-1.7	.
CCOc1ccc(NC(=O)CN2C(=O)CSc3ccc(S(=O)(=O)N4CCCC4)cc32)cc1	-2.7	5.3	-1.4	-4.2	1.0	.
COc1ccc2c3c([nH]c2c1)[C@H](CO)N(C(=O)c1ccccc1)CC31CN(S(=O)(=O)c2cccs2)C1	3.9	.	.	.	.	.
CCOC(=O)N1CCC(N2C(=O)c3ccc(C(=O)Nc4ccc(OC)cc4)cc3C2=O)CC1	-1.5	-1.8	-11.7	30.3*	-7.0	-3.2
C[C@H]1CN([C@@H](C)CO)C(=O)Cc2cc(NS(=O)(=O)c3cccs3)ccc2O[C@H]1CN(C)CC1CCCCC1	-17.0	4.8	20.2	.	-8.5	.
COc1ccc(/C=N/NC(=O)C2c3ccccc3-c3ccccc32)cc1	8.7	9.3	-9.6	21.9*	.	0.0
O=C(Nc1cccc(F)c1)N1CC(=O)N2[C@H](C1)[C@@H](c1ccc(-c3ccccc3F)cc1)[C@@H]2CO	5.5	26.9	-20.6	.	.	.
Cc1cc(OCC(=O)Nc2sc3c(c2C#N)CC(C)(C)NC3(C)C)c(C(C)C)cc1Cl	-1.1	0.2	-10.0	62.0*	13.8	-1.1
SMILES	MLL AF4-AF9 inh	S100A4 MyoIIA	RAD52 anneal inh	dFosB act-1	RAD54 branch	dFosB act-2
CN(C)CCCNC(=S)N(Cc1cccs1)Cc1cc2cc3c(cc2[nH]c1=O)OCCO3	5.2	-3.3	-31.8	32.2*	.	5.2
O=C(Cc1cccnc1)N1CC(=O)N2[C@H](C1)[C@@H](c1ccc(C#CC3CC3)cc1)[C@@H]2CO	5.1	-15.8	-8.2	.	.	.
NS(=O)(=O)c1ccc(NC(=O)CCCCC(=O)Nc2ccc(S(N)(=O)=O)cc2)cc1	-20.1	4.9	-29.0	52.8*	1.6	6.8
O=C(C[C@H]1CC[C@H]2NC[C@H](O)COC[C@@H]2O1)NCCc1ccccc1	-0.6	-7.2	-7.6	.	2.1	.
COc1ccc(C#Cc2ccc3c(c2)[C@H]2[C@H](CCN2C(=O)c2ccccn2)[C@H](CO)N3)cc1	4.9	-8.1	-3.8	.	.	.
Cc1ccsc1C(=O)NNC(=O)Nc1ccc(Cl)c(Cl)c1	.	.	.	24.7*	-1.7	0.4
CCCNC(=O)N1CC2(CN(C(=O)CC3CC3)C2)c2c(n(C)c3cc(OC)ccc23)[C@@H]1CO	-2.2	.	.	.	.	.
CCOc1ccc(NC(=O)Cn2nnc(-c3ccccc3NC(=O)c3cccs3)n2)cc1	.	.	.	52.1*	-1.7	5.0
CCc1ccc(NC(=O)Cn2c(=O)c3cccn3c3ccccc32)cc1	1.8	-0.8	-31.9	32.2*	11.3	4.6
COC(=O)c1c(NC(=O)c2cccc([N+](=O)[O-])c2)sc(C(N)=O)c1C	-1.8	-11.5	-49.7	28.8*	.	-6.8
Cc1ccccc1NC(=O)C1CCN(c2cc(-c3ccccc3)nc3ncnn23)CC1	.	.	.	24.3*	2.6	-4.6
Cc1ccc2nc(-c3ccc(SCC(=O)Nc4nnc(C)s4)nc3)[nH]c2c1	.	.	.	71.6*	.	2.4
CN1C(=O)c2cc(NC(=O)Cc3cccs3)ccc2OC[C@H]2O[C@@H](CC(=O)NCC3CC3)CC[C@H]21	-3.3	-6.9	-0.2	.	6.7	.
COc1ccc(COCC23Oc4ccccc4[C@H]([C@H]2CO)n2c(c4c(c(C(C)=O)c2=O)C(=O)N(C)C4=O)N3C)cc1	7.5	-7.4	-32.0	.	1.2	.
COc1ccc(Nc2oc(COc3ccc(Cl)cc3)nc2C#N)cc1	.	.	.	22.3*	2.5	0.9
O=C(c1ccccn1)N1CC2(C1)[C@@H](c1ccccc1)[C@@H](CO)N2Cc1ccc(Cl)cc1	1.6	10.1	-6.0	.	.	.
COCC(=O)N(C)C[C@@H]1Oc2cc(C3=CCCC3)ccc2S(=O)(=O)N([C@H](C)CO)C[C@H]1C	-3.3	6.6	-1.5	.	2.6	.
O=C(Nc1ccccc1)Nc1nnc(Cc2ccccc2F)s1	-4.9	-3.4	-8.2	15.7	-9.5	.
CCc1ccccc1NC(=O)Cn1nnc(C(=O)NCc2cccs2)c1N	.	.	.	39.8*	.	-0.5
Cc1ccc(NC(=O)C2CC(=O)N/C(=N/N=C/c3ccco3)S2)cc1 (stereo unspecified)	.	.	.	4.8	.	.
O=C(COc1ccc2c(c1)OCO2)Nc1ccc2c(c1)oc1ccccc12	.	.	.	81.3*	2.7	2.5
CS(=O)(=O)Nc1ccc2c(c1)[C@H]1C[C@H](CC(=O)NCc3cccnc3)O[C@H](CO)[C@H]1O2	-2.2	6.4	5.7	.	-1.4	.
Cc1ccc(-c2nsc(SCC(=O)Nc3ccc4c(c3)OCO4)n2)cc1	.	.	.	24.1*	.	2.5
COc1ccc(CCNC(=O)c2ccc3c(c2)SC2=NS(=O)(=O)CCN23)cc1	8.6	-0.9	-14.3	-5.0	-1.5	.

Screening data (PubChem)
